Bioassay records: PubChem BioAssay, Johns Hopkins Ion Channel Center
MrgX1 agonist: activates human MrgX1 receptor signaling. Q96LB2. MrgX1-HEK293 cells, Fluo-4 calcium fluorescence, agonist mode; stronger effect = higher value. B-score at 10 µM. hit rate 0.44% among 310,000;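 active = calcium response B-score plate-corrected fluorescence ratio at least 3 library SD, with starting fluorescence B-score inside 5 SD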
Target sequence (Q96LB2 whole entry, looked up): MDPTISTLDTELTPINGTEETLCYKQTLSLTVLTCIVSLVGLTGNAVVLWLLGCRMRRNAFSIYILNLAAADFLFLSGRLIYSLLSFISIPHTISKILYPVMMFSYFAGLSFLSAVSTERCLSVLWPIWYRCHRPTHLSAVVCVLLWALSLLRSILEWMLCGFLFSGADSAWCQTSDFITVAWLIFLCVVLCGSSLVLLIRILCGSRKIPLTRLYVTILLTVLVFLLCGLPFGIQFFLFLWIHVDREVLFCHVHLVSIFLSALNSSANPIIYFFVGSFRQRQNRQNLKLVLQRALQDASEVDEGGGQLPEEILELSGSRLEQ
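Test system: Stable human MrgX1 HEK293 cell line | Schedule: Overnight plating before 1 h dye loading | Read-out basis: Baseline-normalised fluorescence change ratio, B-scored | Detection: Kinetic calcium dye fluorescence, Fluo-4 NW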
RGS4 act: RGS4 potentiation or activation; B-score at 10 µM; HEK293 M3R/inducible RGS4, carbachol calcium flux Fluo4; stronger effect = lower value; hit rate 0.92% among 310,000;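 active = B-score of the integrated calcium signal more than 4 SD below the library mean, with starting fluorescence not abnormally high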;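 also: negative B-score means reduced calcium response which marks RGS4 activation or potentiation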
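Material: Inducible-RGS4 HEK293 cells carrying M3 receptor; also added: carbachol at ECmax as muscarinic agonist stimulus; incubation: compound preincubation 20 min at room temperature before agonist; signal: Fluo4-AM (2 µM) calcium-flux fluorescence, kinetic read; measure: integrated calcium ratio converted to B score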
MrgX1 PAM: human MrgX1 positive allosteric modulation, primary screen. hit rate 0.63% among 310,000. MrgX1-HEK293, Fluo-4 calcium flux, FDSS; stronger effect = higher value. AID 588675. B-score at 10 µM;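 active = plate-corrected calcium response at least 3 library SD above typical, normal starting fluorescence, not activating the receptor alone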;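 also: compound read alongside a low EC10 to EC30 dose of BAM8-22 agonist; peak minus trough fluorescence over baseline measured at the second addition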
MrgX1 antagonist: antagonists of human MrgX1 receptor | B-score at 10 µM | MRGX1-HEK293 calcium flux, Fluo-4, BAM8-22 antagonism; stronger effect = lower value | AID 588676 | hit rate 1.3% among 310,000;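 active = calcium-response B-score plate-corrected more than 3 library SD below zero, starting fluorescence within 5 deviations, no agonist response on first addition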;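 also: peak minus trough fluorescence over baseline after final BAM8-22 challenge near maximal dose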
RGS4 inh: human RGS4 inhibition | HEK293 M3R/RGS4 inducible, Fluo-4 calcium flux; stronger effect = higher value; triggered by carbachol at its EC20 | B-score at 10 µM | hit rate 0.45% among 310,000 | AID 463165;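 active = B-score, a plate-corrected calcium signal, over three deviations above library mean, with baseline fluorescence within five deviations of library mean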;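 also: RGS4 expression induced by doxycycline in cells with stable M3 receptor; B-score is computed from the integrated fluorescence ratio over baseline after carbachol; higher B-score means a larger calcium signal and so more RGS4 inhibition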
Target sequence (P49798 whole entry, looked up): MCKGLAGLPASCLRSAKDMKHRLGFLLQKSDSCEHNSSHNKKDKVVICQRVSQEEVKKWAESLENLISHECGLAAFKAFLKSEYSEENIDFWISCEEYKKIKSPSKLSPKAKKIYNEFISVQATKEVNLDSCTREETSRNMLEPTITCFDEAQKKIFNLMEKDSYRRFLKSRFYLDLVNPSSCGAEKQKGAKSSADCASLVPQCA
MrgX1 PAM conf: confirmation of human MrgX1 receptor positive allosteric modulators; MrgX1-HEK293, Fluo-4 calcium fluorescence, FDSS; shares compounds with MrgX1 PAM; activation (ratio percentage), % at 10 µM; hit rate 13% among 1,200; AID 602413;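 active = ratio at least 3 SD above the weak peptide control, stable starting fluorescence, no direct agonism earlier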;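 also: compound followed by low BAM8-22 agonist challenge near EC20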
HEK293 Ca flux: counter-screen for MrgX1 antagonists: effect in parental HEK293 cells; hit rate 2% among 4,000; fluorescence ratio F(max-min)/F0 at 10 µM; shares compounds with MrgX1 antagonist; Fluo-4 calcium fluorescence, FDSS;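 active = duplicate-averaged calcium fluorescence ratio at least three times the standard deviation of buffer wells, a nonspecific response in parental cells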
HEK293 Ca counter: counter-screen for MrgX1 allosteric activators: effect in parental HEK293 cells; fluorescence ratio F(max-min)/F0 at 10 µM; hit rate 0.4% among 4,000; parental HEK293 calcium flux, Fluo-4 fluorescence ratio; stronger effect = higher value; shares compounds with MrgX1 antagonist;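 active = calcium fluorescence ratio, averaged over duplicates, at least 3 SD of the buffer-well ratio, meaning a nonspecific response in receptor-free cells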;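 also: untransfected parental HEK293 lacking MrgX1 used as counterscreen for MrgX1 allosteric activators; fluorescence change taken during the second addition on a kinetic imager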
HEK293 Ca cntr2: counter-screen for MrgX1 activators: effect in parental HEK293 cells. hit rate 8.7% among 4,000. fluorescence ratio F(max-min)/F0 at 10 µM. AID 624115. Fluo-4 calcium fluorescence (FDSS); stronger effect = higher value. shares compounds with MrgX1 antagonist;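 active = calcium fluorescence ratio at least three times the spread of buffer wells, meaning a non-specific response in parental cells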
Numbers without * were called inactive; i = inactive; nt = not tested or not shown. Compounds with a hit are over-represented: about 3.5% of the library has one in this group of screens.

SMILES	MrgX1 agonist	RGS4 act	MrgX1 PAM	MrgX1 antagonist	RGS4 inh	MrgX1 PAM conf	HEK293 Ca flux	HEK293 Ca counter	HEK293 Ca cntr2
O=C(c1ccc2oc(CCCc3ccccc3)nc2c1)N1CCCC1	i	i	i	i	i	nt	nt	nt	nt
CC(=O)N/C(=C\c1ccccc1)C(=O)OC(C)C(=O)NCc1ccccc1 (configuration not stated)	i	i	i	i	i	nt	nt	nt	nt
COc1cc(NC(=O)c2ccc(NC3=NC4CS(=O)(=O)CC4S3)cc2)cc(OC)c1OC (configuration not stated)	i	i	i	i	i	nt	nt	nt	nt
COc1ccc(-c2cc(C(F)(F)F)nc(SCC(=O)Nc3ccc4c(c3)OCO4)n2)cc1	i	i	9.17*	i	i	i	i	i	i
Cc1ccncc1C(N)=O	i	i	8.14*	i	i	i	i	i	i
CCCn1nc(C(=O)NNC(=O)Cc2ccc(S(=O)(=O)N3CCOCC3)s2)c2ccccc2c1=O	i	i	i	i	i	nt	nt	nt	nt
Cc1ccc(OCC(=O)Nc2ccccc2N2CCOCC2)c(C)c1	i	i	9.91*	i	i	i	i	i	i
Cc1ccc(-n2nc3c(c2NC(=O)c2cccs2)CS(=O)(=O)C3)cc1C	i	i	i	i	i	nt	nt	nt	nt
Cc1ccccc1N1C(=O)C2C3C=CC(C2C1=O)N(C)C3=O (configuration not stated)	i	i	i	i	i	nt	nt	nt	nt
COc1ccc2[nH]cc(C=O)c2c1	i	i	i	i	i	nt	nt	nt	nt
O=C1CCC2=C(CCCC2=O)N1	i	i	10*	i	i	i	i	i	i
Cc1ccc(C(=O)N/C(=C\c2ccco2)C(=O)N2CCCCC2)cc1	i	i	i	i	i	nt	nt	nt	nt
CCCN1CCN(CCCNC(=O)c2cc3c(=O)oc4ccc(C)cc4c3s2)CC1	i	i	i	i	i	nt	nt	nt	nt
CC1CCN(C2=NN3C(=N)/C(=C\c4ccc(OC(=O)c5ccco5)cc4)C(=O)N=C3S2)CC1	i	i	i	i	i	nt	nt	nt	nt
Cn1cc(C(=O)N2CCCC(Nc3ccc(F)cc3)C2)c2ccccc21 (configuration not stated)	i	i	i	i	i	nt	nt	nt	nt
Nc1nc2ccccc2n1CCOc1ccc(Cl)cc1	i	i	6.58*	i	i	i	i	i	i
NC(=O)c1ccsc1NC(=O)COC(=O)Cc1c[nH]c2ccccc12	i	i	8.87*	i	i	26.8%*	i	i	i
CC(NS(=O)(=O)/C=C/c1ccccc1)C(=O)O (configuration not stated)	i	i	10.4*	i	i	i	i	i	i
COC(=O)C1=C(C(=O)OC)[C@@H]2N(C)c3ccc(OC)cc3[C@@]23C[C@@H](C(=O)OC)N(C(=O)c2cccs2)C3=N1	i	i	i	i	i	nt	nt	nt	nt
CC(Cc1ccccc1)Nc1ncnc2c1ncn2C1OC(CO)C(O)C1O (configuration not stated)	i	i	7.58*	i	i	i	i	i	i
O=C(N1CCCCC1)N1CCN(C(c2ccccc2)c2ccccc2)CC1	i	i	6.94*	i	i	i	i	i	i
CCOc1ccc(N2C(=O)C3C4C=CC([C@H]5CC45)[C@@H]3C2=O)cc1 (some centres not stated)	i	i	i	i	i	nt	nt	nt	nt
COC(=O)c1ccc(NC2(C#N)C(=O)Nc3ccccc32)cc1 (configuration not stated)	i	i	i	i	i	nt	nt	nt	nt
Cc1cc2c(N3CCCCC3C)ncnc2s1 (configuration not stated)	i	i	7.12*	i	i	i	i	i	i
O=C(CNC(=O)C12CC3CC(CC(C3)C1)C2)NCc1ccccc1	i	i	i	i	i	nt	nt	nt	nt
SMILES	MrgX1 agonist	RGS4 act	MrgX1 PAM	MrgX1 antagonist	RGS4 inh	MrgX1 PAM conf	HEK293 Ca flux	HEK293 Ca counter	HEK293 Ca cntr2
CCN1C(=O)[C@H]2[C@@H](c3ccc(-c4cccc(Cl)c4)cc3)N[C@@](C)(C(=O)OC)[C@H]2C1=O	i	i	i	i	i	nt	nt	nt	nt
O=C(CCl)Nc1cccc(Oc2ccccc2)c1	i	i	13.1*	i	i	i	i	i	47.9*
COc1ccc(/C=C2\Oc3cc(OCC(=O)N4CCC[C@H]4C(=O)O)ccc3C2=O)c(OC)c1	i	i	i	i	i	nt	nt	nt	nt
COc1cc(C(=O)Nc2ccccc2C(=O)NCc2cccnc2)cc(OC)c1OC	i	i	8.9*	i	i	i	i	i	i
CCc1ccc(OCC(=O)NNC(=S)NC(=O)C2CC2)c(Br)c1	i	i	i	i	i	nt	nt	nt	nt
c1ccc(NC2=NCCN2CCC2CCCC2)cc1	i	i	i	i	i	nt	nt	nt	nt
COc1ccc(NC2CCCN(C(=O)CSc3ccccc3)C2)cc1OC (configuration not stated)	i	i	i	i	i	nt	nt	nt	nt
Cc1cccc(NC(=O)c2ccc3c(Cl)c4c(nc3c2)CCCC4)n1	i	i	20.1*	i	i	i	i	i	i
C=C(C)CCC(C)N1CCC(n2nccc2NC(=O)CCOc2ccccc2)CC1 (configuration not stated)	i	i	i	i	i	nt	nt	nt	nt
CCOc1ccc(-c2[nH]ncc2-c2ccc(OC)c(OC)c2)c(O)c1	i	nt	18.1*	i	nt	i	i	i	i
CC1CCN(C(=O)CCNS(=O)(=O)c2ccc(Cl)cc2)CC1	i	i	i	i	i	nt	nt	nt	nt
Cc1cc(OCC(=O)Nc2ccccc2N2CCCCC2)ccc1C(C)C	i	i	6.87*	i	i	i	i	i	i
CCC(=O)N(Cc1cc2cc(C)c(C)cc2[nH]c1=O)C1CCCCC1	i	i	7.63*	i	i	i	i	i	i
CCc1cccc(NC(=O)c2ccc(NS(=O)(=O)c3c(C)noc3C)cc2)c1	i	i	15.4*	i	i	15.0%*	i	i	i
O=C(CCN1CCc2ccccc2C1)Nc1ccc(F)c(F)c1	i	i	25.3*	i	i	i	i	i	i
O=C(CCc1ccccc1)N1CCN(c2ccc(F)cc2)CC1	i	i	8.87*	i	i	i	i	i	i
